Data from ChEMBL document CHEMBL1157821, “In vitro photodynamic therapy and quantitative structure-activity relationship studies with stable synthetic near-infrared-absorbing bacteriochlorin photosensitizers” (J Med Chem, 2010).

How the values were obtained:
[1] = Octanol-water partition coefficient, log P by stir-flask method; assay type: physicochemical
In short: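 About 2 mL octanol and 2 mL water were pre-stirred 3 h at room temperature. Under 0.5 mg bacteriochlorin was added and stirred 24 h at 100–200 rpm, then the phases settled for 30 min. An aliquot of each phase was diluted in DMSO and the Qy(0,0) absorbance ratio (octanol/water) was taken. A phase with no detectable compound was set at A=0.001 as a bound.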

HeLa [2] = assay: Photocytotoxicity against human HeLa cells after 24 hrs by MTT assay in presence of 10 J/cm2 laser; assay type: functional; details: light or radiation study, read-out: LD50 (the source's name)
In short: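 HeLa cells (5000/well) grown 24 h, then incubated 24 h with bacteriochlorin at 0.001–10 μM in complete RPMI with 10% serum (DMSO ≤0.2%). Medium replaced, then 10 J/cm2 of 732 nm laser light given (780 nm LED, 50 mW/cm2, for one compound). MTT (4 h, 562 nm) 24 h later. Survival is relative to untreated controls. LD50 in nM. Experiments done in triplicate.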

HeLa [3] = assay: Cellular uptake in human HeLa cells measured per mg of protein at 20.5 uM after 24 hrs by fluorescence measurements; assay type: ADME, cell-based
In short: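 HeLa in RPMI with 10% heat-inactivated FBS, 5000 cells/well, grown 24 h, then given bacteriochlorin in complete medium (DMSO ≤0.2%) for 24 h. Cells were rinsed with warm PBS and lysed in SOLVABLE, 37 °C, 2 h. Fluorescence was read at ex 402/em 730 nm against per-compound calibration curves and normalized to BCA protein, giving nmol per mg protein. Three repeats.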

HeLa [4] = assay: Cellular uptake in human HeLa cells assessed as localization to mitochondria at 1 uM after 24 hrs by confocal fluorescence microscopy; assay type: ADME, cell-based
In short: (§1)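 HeLa plated in 35 mm dishes, attached overnight, then given 1 μM bacteriochlorin in complete medium for 24 h. After a PBS wash, cells got 5 μg/mL LysoTracker green DND-26, MitoTracker green FM or ER-Tracker green for 30 min at 37 °C, then were washed again. Confocal imaging used 488 nm excitation, 515 ± 10 nm (tracker) or >580 nm (bacteriochlorin) emission, and a 63× water objective.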

HeLa [5] = assay: Cellular uptake in human HeLa cells assessed as localization to endoplasmic reticulum at 1 uM after 24 hrs by confocal fluorescence microscopy; assay type: ADME, cell-based; in short: as §1
HeLa [6] = assay: Cellular uptake in human HeLa cells assessed as localization to lysosomes at 1 uM after 24 hrs by confocal fluorescence microscopy; assay type: ADME, cell-based; in short: as §1

## CC1(C)Cc2cc3[nH]c(cc4nc(cc5[nH]c(cc1n2)cc5-c1cc(OCCO)cc(OCCO)c1)CC4(C)C)cc3-c1cc(OCCO)cc(OCCO)c1
[1]; read-out: logP
  logP: ≥ 2.2
HeLa [2]
  CC50: 15 nM
HeLa [3]
  Drug uptake: 10.4 nmol/mg

## CC1(C)Cc2cc3[nH]c(cc4nc(cc5[nH]c(cc1n2)cc5C(=O)O)CC4(C)C)cc3C(=O)O
[1]; read-out: logP
  logP: 1.4
HeLa [2]
  CC50: 4000 nM
HeLa [3]
  Drug uptake: 0.72 nmol/mg

## CC1(C)Cc2cc3[nH]c(cc4nc(cc5[nH]c(cc1n2)cc5-c1cc(O)cc(O)c1)CC4(C)C)cc3-c1cc(O)cc(O)c1
[1]; read-out: logP
  logP: ≥ 2.5
HeLa [2]
  CC50: 80 nM
HeLa [4]
  Drug uptake: Active
HeLa [5]
  Drug uptake: Active
HeLa [3]
  Drug uptake: 13.5 nmol/mg

## CC1(C)Cc2cc3[nH]c(cc4nc(cc5[nH]c(cc1n2)cc5C#CC[N+](C)(C)C)CC4(C)C)cc3C#CC[N+](C)(C)C.[Cl-].[Cl-]
[1]; read-out: logP
  logP: 0.9
HeLa [2]
  CC50: 2000 nM
HeLa [3]
  Drug uptake: 8.2 nmol/mg

## COCCC(CCOC)c1cc2cc3nc(cc4[nH]c(cc5nc(cc1[nH]2)CC5(C)C)cc4C(CCOC)CCOC)CC3(C)C
[1]; read-out: logP
  logP: ≥ 2.5
HeLa [3]
  Drug uptake: 11.7 nmol/mg

## CC1(C)Cc2cc3[nH]c(cc4nc(cc5[nH]c(cc1n2)cc5C(=O)N(CCN)CCN)CC4(C)C)cc3C(=O)N(CCN)CCN
[1]; read-out: logP
  logP: -1.4
HeLa [2]
  CC50: 800 nM
HeLa [3]
  Drug uptake: 1.8 nmol/mg

## CC1(C)Cc2cc3[nH]c(cc4nc(cc5[nH]c(cc1n2)cc5CN(CCO)CCO)CC4(C)C)cc3CN(CCO)CCO
[1]; read-out: logP
  logP: 2.3
HeLa [2]
  CC50: 100 nM
HeLa [6]
  Drug uptake: Active
HeLa [5]
  Drug uptake: Active
HeLa [3]
  Drug uptake: 8.2 nmol/mg

## COCCN(CCOC)C(=O)c1cc2cc3nc(cc4[nH]c(cc5nc(cc1[nH]2)CC5(C)C)cc4C(=O)N(CCOC)CCOC)CC3(C)C
[1]; read-out: logP
  logP: ≥ 1.9
HeLa [2]
  CC50: 60 nM
HeLa [3]
  Drug uptake: 15 nmol/mg

## CC1(C)Cc2cc3[nH]c(cc4nc(cc5[nH]c(cc1n2)cc5C(=O)NCCN)CC4(C)C)cc3C(=O)NCCN
[1]; read-out: logP
  logP: -0.5
HeLa [2]
  CC50: 3000 nM
HeLa [6]
  Drug uptake: Active
HeLa [3]
  Drug uptake: 7.7 nmol/mg

## CC1(C)Cc2cc3[nH]c(cc4nc(cc5[nH]c(cc1n2)cc5C(=O)N1CC[N+](C)(C)CC1)CC4(C)C)cc3C(=O)N1CC[N+](C)(C)CC1.[Cl-].[Cl-]
[1]
  logP: -1
HeLa [2]
  CC50: 800 nM
HeLa [3]
  Drug uptake: 1.8 nmol/mg

## CC1(C)Cc2cc3[nH]c(cc4nc(cc5[nH]c(cc1n2)cc5C(=O)/C=C/c1cc(O)cc(O)c1)CC4(C)C)cc3C(=O)/C=C/c1cc(O)cc(O)c1
[1]; read-out: logP
  logP: ≥ 1.8
HeLa [2]
  CC50: 200 nM
HeLa [3]
  Drug uptake: 1.8 nmol/mg

## COCCOCCOCCOCCNCc1cc(CNCCOCCOCCOCCOC)cc(-c2c3nc(cc4[nH]c(cc4-c4ccc(C)cc4)c(OC)c4nc(cc5[nH]c2cc5-c2ccc(C)cc2)C(C)(C)C4)C(C)(C)C3)c1
[1]; read-out: logP
  logP: ≥ 2.2
HeLa [2]
  CC50: 500 nM
HeLa [3]
  Drug uptake: 3.9 nmol/mg
